# Data: article PMC5623067 (Bioorganic & medicinal chemistry letters, 2017)
# Several values for one entry are separate records, joined by “and”; a condition that tells them apart may be missing. Equal values may be shown once.
# Columns and labels:
# human topoisomerase IIα [1] = target: T1, human topoisomerase IIα (Homo sapiens, UniProt P11388); assay: DNA; type: biochemical; conditions: kDNA decatenation
# human topoisomerase IIα [2] = target: T1, human topoisomerase IIα; assay: Inhibition of topoisomerase IIα-mediated DNA cleavage in the presence of Ca2+; type: biochemical; conditions: Ca2+ in place of Mg2+; 150 nM enzyme; xanthone up to 10 µM
# In short: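 Negatively supercoiled DNA incubated with 150 nM human topoisomerase IIα and test compound. CaCl2 was added to raise baseline enzyme-mediated DNA cleavage. Cleaved DNA was resolved on gels, with controls of DNA without enzyme and enzyme without compound. Cleavage without compound was set to 100%. Gels are representative of 3 experiments, and standard deviations come from 2-3 independent experiments.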
# human topoisomerase IIα [3] = target: T1, human topoisomerase IIα; assay: DNA relaxation catalyzed by 150 nM topoisomerase IIα; type: biochemical; conditions: 10 µM compound
# In short: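 Negatively supercoiled DNA relaxed by 150 nM human topoisomerase IIα with test compound present. Gels show supercoiled DNA without enzyme and enzyme-treated DNA without compound as controls. Each gel is representative of 2-4 independent experiments.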
# human topoisomerase IIα [4] = target: T1, human topoisomerase IIα; assay: Competition assay: block of etoposide-enhanced DNA cleavage; type: biochemical; conditions: 100 µM etoposide; 5-100 µM compound (compound 5 up to 10 µM)
# human topoisomerase IIα [5] = target: T1, human topoisomerase IIα; assay: DNA relaxation assay; type: biochemical; conditions: 3 nM enzyme; for IC50: IC50 for inhibition of DNA relaxation, negatively supercoiled DNA
# human topoisomerase IIα [6] = target: T1, human topoisomerase IIα; assay: ATP hydrolysis catalyzed by topoisomerase IIα; type: biochemical; conditions: up to 50 µM
# [7] = Solubility limit noted in the assays; type: physicochemical; conditions: only used up to 10 µM
# T1 sequence (P11388 whole entry): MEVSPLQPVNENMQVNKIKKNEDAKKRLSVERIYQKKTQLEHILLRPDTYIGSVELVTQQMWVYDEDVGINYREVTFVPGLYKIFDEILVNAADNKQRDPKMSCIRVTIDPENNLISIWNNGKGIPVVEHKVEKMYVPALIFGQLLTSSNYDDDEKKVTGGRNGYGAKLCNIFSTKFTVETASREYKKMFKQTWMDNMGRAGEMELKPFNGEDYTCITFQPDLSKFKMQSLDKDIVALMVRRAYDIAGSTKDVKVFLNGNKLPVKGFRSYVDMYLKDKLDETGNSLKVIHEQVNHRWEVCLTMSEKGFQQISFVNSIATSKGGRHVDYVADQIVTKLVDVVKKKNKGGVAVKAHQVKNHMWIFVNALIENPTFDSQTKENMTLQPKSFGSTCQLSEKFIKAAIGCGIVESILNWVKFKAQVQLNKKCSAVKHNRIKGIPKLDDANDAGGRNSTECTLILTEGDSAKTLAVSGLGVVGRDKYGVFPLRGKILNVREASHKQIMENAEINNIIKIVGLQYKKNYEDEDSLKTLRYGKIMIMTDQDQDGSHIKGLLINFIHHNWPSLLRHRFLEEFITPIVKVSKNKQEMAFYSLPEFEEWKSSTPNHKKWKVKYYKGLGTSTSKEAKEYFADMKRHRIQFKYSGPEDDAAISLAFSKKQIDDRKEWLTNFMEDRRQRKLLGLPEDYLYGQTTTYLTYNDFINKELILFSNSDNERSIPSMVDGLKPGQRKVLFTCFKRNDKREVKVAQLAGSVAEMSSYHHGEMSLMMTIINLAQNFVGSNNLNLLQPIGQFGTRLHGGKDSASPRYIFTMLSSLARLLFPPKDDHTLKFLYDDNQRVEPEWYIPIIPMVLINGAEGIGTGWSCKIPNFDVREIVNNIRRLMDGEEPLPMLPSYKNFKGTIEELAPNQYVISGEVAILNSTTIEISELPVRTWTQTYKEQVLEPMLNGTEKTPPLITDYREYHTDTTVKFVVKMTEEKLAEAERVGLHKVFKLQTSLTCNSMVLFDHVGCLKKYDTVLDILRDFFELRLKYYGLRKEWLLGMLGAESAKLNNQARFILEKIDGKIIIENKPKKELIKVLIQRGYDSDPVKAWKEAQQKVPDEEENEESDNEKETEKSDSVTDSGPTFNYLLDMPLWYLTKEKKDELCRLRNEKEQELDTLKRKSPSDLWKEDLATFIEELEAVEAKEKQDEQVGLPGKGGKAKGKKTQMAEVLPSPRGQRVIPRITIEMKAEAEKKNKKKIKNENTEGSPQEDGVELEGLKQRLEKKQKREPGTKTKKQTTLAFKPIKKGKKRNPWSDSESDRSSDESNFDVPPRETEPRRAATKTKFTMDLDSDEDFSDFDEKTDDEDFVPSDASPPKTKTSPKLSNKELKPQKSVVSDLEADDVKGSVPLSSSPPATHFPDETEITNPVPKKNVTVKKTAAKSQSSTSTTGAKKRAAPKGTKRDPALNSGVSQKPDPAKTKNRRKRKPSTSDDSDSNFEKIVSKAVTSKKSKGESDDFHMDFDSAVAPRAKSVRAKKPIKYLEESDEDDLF
SMILES,order of potency in decatenation assay (human topoisomerase IIα [1]),inhibition of enzyme-mediated DNA cleavage (human topoisomerase IIα [2]),inhibition of DNA relaxation by 150 nM enzyme (human topoisomerase IIα [3]),ability to block DNA cleavage enhancement by etoposide (human topoisomerase IIα [4]),IC50 (human topoisomerase IIα [5]),inhibition of ATP hydrolysis in the absence of DNA (human topoisomerase IIα [6]),solubility in assay [7],ability to inhibit DNA relaxation at 10 µM (human topoisomerase IIα [5]; 10 µM)
Cl.Cl.NCCCNCC(O)COc1cc(O)c2c(=O)c3ccccc3oc2c1 (stereo not drawn) [compound 2],much more potent than compound 6,do not inhibit the DNA cleavage step,complete (or near complete) inhibition,competed with etoposide,,,,
NCCCCNCCCNCC(O)COc1cc(O)c2c(=O)c3ccccc3oc2c1.O=C(O)C(F)(F)F.O=C(O)C(F)(F)F.O=C(O)C(F)(F)F (stereo not drawn) [compound 4],much more potent than compound 6,do not inhibit the DNA cleavage step,complete (or near complete) inhibition,competed with etoposide,2.5 to 5 µM and < 5 µM,no inhibition was observed,,
Cl.Cl.Cl.Cl.NCCCNCCCCNCCCNCC(O)COc1cc(O)c2c(=O)c3ccccc3oc2c1 (stereo not drawn) [compound 5],much more potent than compound 6,do not inhibit the DNA cleavage step,complete (or near complete) inhibition,competed with etoposide,~1 µM and < 5 µM,,solubility issues,
"O=c1c2ccccc2oc2cc(O)cc(O)c12 [compound 6, 1,3-dyhydroxy-9h-xanthen-9-one]",,,no ability to inhibit DNA relaxation,,,,,no ability to inhibit DNA relaxation
